Published values pooled from the literature.
Lines come from different studies, so protocols differ.
Sample: plasma

SMILES	host	route	dose	notes	AUC(0-t)
COc1ccc2c(Cc3ccccc3F)c3n(c(=O)c2c1OC)CCc1cc2c(cc1-3)OCO2	rat	intravenous	5 mg/kg	–	22700 ng·h/mL
CCOC(=O)[C@@]12C[C@@H]1[C@@H](n1ccc3c(NC)nc(C#Cc4ccc(Cl)s4)nc31)[C@H](O)[C@@H]2O	male Sprague-Dawley rat	oral	3 mg/kg	–	170 ng·h/mL
O=C(Nc1cc(F)c(F)c(F)c1)c1ccc(F)c(S(=O)(=O)NCc2cccc(B(O)O)c2)c1	male Sprague-Dawley rat	oral	20 mg/kg	–	34.3 ng·h/mL
COc1nc(-c2cc(C)c(N[C@@H](C)c3cc(F)cc(F)c3)nn2)ccc1-n1cnc(C)c1	male Sprague-Dawley rat	intravenous	1 mg/kg	single dose	6350 ng·h/mL
COc1ccc(C(C)=O)c(O)c1	male Sprague-Dawley rat	oral	100 mg/kg	–	33600 ng·h/mL
Cc1nc(-c2cnc(NC(C)C)n(C)c2=O)ccc1Oc1ccnc(-c2cnn(C)c2)c1	male Sprague-Dawley rat	oral	10 mg/kg	–	164000 ng·h/mL
Cc1c(-c2ccccc2)cccc1N1C(=O)c2cc(CN[C@H](C(=O)O)C(C)O)c(OCc3cccc(C#N)c3)cc2C1=O (stereo partly shown)	Sprague-Dawley rat	oral	50 mg/kg	–	75 ng·h/mL
C#Cc1cccc(Nc2ncnc3cc(OCCOC)c(OCCOC)cc23)c1	male Sprague-Dawley rat	oral	12 mg/kg	single dose	9250 ng·h/mL
N#Cc1ccc(Nc2nc(N)cc(Oc3c(F)cc(-c4ccc(C#N)cc4)cc3F)n2)cc1	Sprague-Dawley rat	intravenous	1 mg/kg	–	302 ng·h/mL
CCc1cc(OC)c2nccc(N3CCc4c(cc(Cn5ccnc5)cc4-c4cn(C)nc4C(F)(F)F)C3=O)c2c1	male Sprague-Dawley rat	oral	50 mg/kg	–	10300 ng·h/mL
CNC(=O)c1c(C)oc2cc(Oc3ncnc4cc(OC)c(OC)cc34)ccc12	Sprague-Dawley rat	oral	1 mg/kg	single dose	6270 ng·h/mL
CCc1cc(C(=O)NC)c2nccc(N3CCc4c(cc(Cn5ccnc5)cc4-c4cn(C)nc4C(F)(F)F)C3=O)c2c1	male Sprague-Dawley rat	oral	50 mg/kg	single dose	11100 ng·h/mL
C=CC(=O)N1CC2CC(n3nc(-c4ccc(C(=O)Nc5ccccn5)cc4)c4c(N)ncnc43)CC2C1 (stereo not shown)	male Wistar rat	oral	100 mg/kg	–	13200 ng·h/mL
